In ChEMBL document CHEMBL4425187, “A new class of flavonol-based anti-prostate cancer agents: Design, synthesis, and evaluation in cell models” (Bioorg Med Chem Lett, 2016):

Key:
PC-3 [1] = test: Potency index, ratio of IC50 for 3',4'-dimethoxyflavonol to IC50 for test compound against human PC3 cells; format: functional
Method in brief: (§1)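 IC50 from WST-1 proliferation assay in PC-3 (androgen-insensitive) and LNCaP (androgen-sensitive) cells after 3-day exposure at five concentrations, DMSO vehicle control, quercetin positive control. IC50 derived from dose-response curves, mean ± SEM. The index is the parent flavonol IC50 divided by the test compound IC50.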

LNCaP = test: Potency index, ratio of IC50 for 3',4'-dimethoxyflavonol to IC50 for test compound against human LNCAP cells; format: functional; method in brief: as §1
PWR-1E = test: Cytotoxicity against human PWR-1E cells assessed as inhibition of cell proliferation at 10 to 50 uM after 3 days by WST1 assay; format: cell-based; conditions: 72 h
PC-3 [2] = test: Induction of apoptosis is human PC3 cells assessed as early apoptotic cells after 16 hrs by F2N12S/CYTOX AADvanced double-staining based by flow cytometry relative to control; format: functional, cell-based
PC-3 [3] = test: Induction of apoptosis is human PC3 cells assessed as live cells at 1 uM after 16 hrs by F2N12S/CYTOX AADvanced double-staining based by flow cytometry (reference value: 88%); format: functional
PC-3 [4] = test: Induction of apoptosis is human PC3 cells assessed as early apoptotic cells at 1 uM after 16 hrs by F2N12S/CYTOX AADvanced double-staining based by flow cytometry (reference value: 3%); format: functional
PC-3 [5] = test: Induction of apoptosis is human PC3 cells assessed as late apoptotic/necrotic cells at 1 uM after 16 hrs by F2N12S/CYTOX AADvanced double-staining based by flow cytometry (reference value: 9%); format: functional
PC-3 [6] = test: Induction of apoptosis is human PC3 cells assessed as live cells at 5 uM after 16 hrs by F2N12S/CYTOX AADvanced double-staining based by flow cytometry (reference value: 88%); format: functional
PC-3 [7] = test: Induction of apoptosis is human PC3 cells assessed as late apoptotic/necrotic cells at 5 uM after 16 hrs by F2N12S/CYTOX AADvanced double-staining based by flow cytometry (reference value: 9%); format: functional
PC-3 [8] = test: Induction of apoptosis is human PC3 cells assessed as live cells at 10 uM after 16 hrs by F2N12S/CYTOX AADvanced double-staining based by flow cytometry (reference value: 88%); format: functional
PC-3 [9] = test: Induction of apoptosis is human PC3 cells assessed as live cells at 20 uM after 16 hrs by F2N12S/CYTOX AADvanced double-staining based by flow cytometry (reference value: 88%); format: functional
PC-3 [10] = test: Induction of apoptosis is human PC3 cells assessed as live cells at 30 uM after 16 hrs by F2N12S/CYTOX AADvanced double-staining based by flow cytometry (reference value: 88%); format: functional
PC-3 [11] = test: Induction of apoptosis is human PC3 cells assessed as early apoptotic cells at 30 uM after 16 hrs by F2N12S/CYTOX AADvanced double-staining based by flow cytometry (reference value: 3%); format: functional
PC-3 [12] = test: Induction of apoptosis is human PC3 cells assessed as late apoptotic/necrotic cells at 30 uM after 16 hrs by F2N12S/CYTOX AADvanced double-staining based by flow cytometry (reference value: 9%); format: functional
PC-3 [13] = test: Induction of apoptosis is human PC3 cells assessed as live cells at 50 uM after 16 hrs by F2N12S/CYTOX AADvanced double-staining based by flow cytometry (reference value: 88%); format: functional
PC-3 [14] = test: Induction of apoptosis is human PC3 cells assessed as early apoptotic cells at 50 uM after 16 hrs by F2N12S/CYTOX AADvanced double-staining based by flow cytometry (reference value: 3%); format: functional
PC-3 [15] = test: Induction of apoptosis is human PC3 cells assessed as late apoptotic/necrotic cells at 50 uM after 16 hrs by F2N12S/CYTOX AADvanced double-staining based by flow cytometry (reference value: 9%); format: functional
PC-3 [16] = test: Induction of apoptosis is human PC3 cells assessed as live cells at 100 uM after 16 hrs by F2N12S/CYTOX AADvanced double-staining based by flow cytometry (reference value: 88%); format: functional
PC-3 [17] = test: Induction of apoptosis is human PC3 cells assessed as early apoptotic cells at 100 uM after 16 hrs byF2N12S/CYTOX AADvanced double-staining based by flow cytometry (reference value: 3%); format: functional
PC-3 [18] = test: Induction of apoptosis is human PC3 cells assessed as late apoptotic/necrotic cells at 100 uM after 16 hrs by F2N12S/CYTOX AADvanced double-staining based by flow cytometry (reference value: 9%); format: functional
PC-3 [19] = test: Cell cycle arrest in human PC3 cells assessed as accumulation in G0/G1 phase at 10 uM after 20 hrs by propidium iodide staining-based flow cytometry (reference value: 63.7%); format: functional
PC-3 [20] = test: Cell cycle arrest in human PC3 cells assessed as accumulation in G0/G1 phase at 10 uM after 24 hrs by propidium iodide staining-based flow cytometry (reference value: 69.4%); format: functional
PC-3 [21] = test: Cell cycle arrest in human PC3 cells assessed as accumulation in G2/M phase at 10 uM after 20 hrs by propidium iodide staining-based flow cytometry (reference value: 17.4%); format: functional
PC-3 [22] = test: Cell cycle arrest in human PC3 cells assessed as accumulation in G2/M phase at 10 uM after 24 hrs by propidium iodide staining-based flow cytometry (reference value: 16%); format: functional

## CCCOc1c(-c2ccc(OC)c(OC)c2)oc2ccccc2c1=O
PC-3 [1]
  Ratio IC50: 41
LNCaP
  Ratio IC50: 32

## COc1ccc(-c2oc3ccccc3c(=O)c2OCCCCCN2CCOCC2)cc1OC
PC-3 [1]
  Ratio IC50: 91
LNCaP
  Ratio IC50: 26

## COc1ccc(-c2oc3ccccc3c(=O)c2OCCCCN2CCOCC2)cc1OC
PC-3 [1]
  Ratio IC50: 45
LNCaP
  Ratio IC50: 24

## CCCCCOc1c(-c2ccc(OC)c(OC)c2)oc2ccccc2c1=O
PC-3 [1]
  Ratio IC50: 24
LNCaP
  Ratio IC50: 14

## CCCCCCOc1c(-c2ccc(OC)c(OC)c2)oc2ccccc2c1=O
PC-3 [1]
  Ratio IC50: 29
LNCaP
  Ratio IC50: 16

## CCCCCCCOc1c(-c2ccc(OC)c(OC)c2)oc2ccccc2c1=O
PC-3 [1]
  Ratio IC50: 5
LNCaP
  Ratio IC50: 5

## CCOc1c(-c2ccc(OC)c(OC)c2)oc2ccccc2c1=O
PC-3 [1]
  Ratio IC50: 30
LNCaP
  Ratio IC50: 21

## COc1ccc(-c2oc3ccccc3c(=O)c2OC)cc1OC
PC-3 [1]
  Ratio IC50: 14
LNCaP
  Ratio IC50: 12.5

## COc1ccc(-c2oc3ccccc3c(=O)c2OCCCN2CCOCC2)cc1OC
PC-3 [1]
  Ratio IC50: 38
LNCaP
  Ratio IC50: 14

## CCCCN(CCCC)CCCCOc1c(-c2ccc(OC)c(OC)c2)oc2ccccc2c1=O
PC-3 [1]
  Ratio IC50: 152
LNCaP
  Ratio IC50: 47

## CCCCN(CCCC)CCCCCOc1c(-c2ccc(OC)c(OC)c2)oc2ccccc2c1=O
PC-3 [1]
  Ratio IC50: 102
LNCaP
  Ratio IC50: 41

## COc1ccc(-c2oc3ccccc3c(=O)c2O)cc1OC [3-HYDROXY-3',4'-DIMETHOXYFLAVONE]
PWR-1E
  Activity: Non-Toxic

## COc1ccc(-c2oc3ccccc3c(=O)c2OC(C)C)cc1OC
PC-3 [1]
  Ratio IC50: 12
LNCaP
  Ratio IC50: 20

## CCCCOc1c(-c2ccc(OC)c(OC)c2)oc2ccccc2c1=O
PC-3 [1]
  Ratio IC50: 24
LNCaP
  Ratio IC50: 25

## CCCCN(CCCC)CCCOc1c(-c2ccc(OC)c(OC)c2)oc2ccccc2c1=O
PC-3 [1]
  Ratio IC50: 292
LNCaP
  Ratio IC50: 84
PC-3 [2]
  Activity: Dose-dependent effect
PC-3 [3]
  Activity: 89%
PC-3 [4]
  Activity: 4%
PC-3 [5]
  Activity: 6%
PC-3 [6]
  Activity: 50%
PC-3 [7]
  Activity: 5%
PC-3 [8]
  Activity: 15%
PC-3 [9]
  Activity: 3%
PC-3 [10]
  Activity: 1%
PC-3 [11]
  Activity: 94%
PC-3 [12]
  Activity: 5%
PC-3 [13]
  Activity: 0%
PC-3 [14]
  Activity: 88%
PC-3 [15]
  Activity: 11%
PC-3 [16]
  Activity: 0%
PC-3 [17]
  Activity: 39%
PC-3 [18]
  Activity: 61%
PC-3 [19]
  Activity: 53.8%
PC-3 [20]
  Activity: 61.3%
PC-3 [21]
  Activity: 32%
PC-3 [22]
  Activity: 25.1%
PWR-1E
  Activity: Non-Toxic
